The record followed here is publication PMC7340117 (SLAS discovery : advancing life sciences R & D, 2019).

Molecules are shown by their SMILES. In brackets after ≈: the same amount, converted by molar mass. Where two headings read alike, the source gives them in different places. Some results are limits rather than exact numbers.

A short description of one data set: Amplex red REDOX assay. Summed up:
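Test compound (20 nL) was pinned into HBSS (1.26 mM CaCl2, 0.49 mM MgCl2, 1 g/L D-glucose), and background fluorescence was read (ex/em 525/598 nm). An equal volume of 2X Amplex Red mix (100 µM Amplex Red, 200 µM DTT, 2 U/mL HRP in HBSS) was added. After 15 min at room temperature the plate was re-read; ΔRFU = 15 min − 0 min. DMSO was the negative control; walrycin B and […] were positive controls.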

Data set [1] is described as follows: aqueous kinetic solubility assay. The settings on record: aqueous medium, kinetic from dmso stock. The data set is classed as physicochemical.
Data set [2] is described as follows: rat microsomal stability assay. The data set is classed as in vitro ADME. The settings on record: liver microsomes.
The target of data set [3] is T1, human fumarate hydratase (Homo sapiens, UniProt P07954).
T1 sequence (P07954 45-510): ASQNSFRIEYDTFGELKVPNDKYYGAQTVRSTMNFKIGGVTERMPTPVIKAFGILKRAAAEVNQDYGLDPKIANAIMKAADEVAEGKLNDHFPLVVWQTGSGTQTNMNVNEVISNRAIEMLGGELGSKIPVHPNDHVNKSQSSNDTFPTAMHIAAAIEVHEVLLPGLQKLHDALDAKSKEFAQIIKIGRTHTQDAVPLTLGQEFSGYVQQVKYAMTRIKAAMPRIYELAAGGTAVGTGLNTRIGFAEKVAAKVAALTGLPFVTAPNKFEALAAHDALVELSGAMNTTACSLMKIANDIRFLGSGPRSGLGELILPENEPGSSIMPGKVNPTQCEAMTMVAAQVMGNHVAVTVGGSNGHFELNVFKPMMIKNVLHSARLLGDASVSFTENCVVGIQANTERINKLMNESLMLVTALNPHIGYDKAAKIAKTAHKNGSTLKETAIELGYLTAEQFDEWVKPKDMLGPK
Kind of data set: microscale thermophoresis. The class given is binding. Summed up: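 Recombinant C-terminally His-tagged human FH (200 nM) was labelled with RED-tris-NTA dye (100 nM) in PBS-T pH 7.4, mixed 1:1 for 30 min at RT, and spun 15,000 x g. Compound: 16-point 1:2 DMSO series from 10 mM, diluted 20-fold in PBS-T, mixed 1:1 with protein (50 nM FH), 2–3 min RT. Settings: LED 40%, MST 40%/60%, laser 30 s on. Kd taken from cold/hot regions.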
(MST reads how a fluorescent partner responds to local heating, with and without ligand.)

Data set [4] is described as follows: parallel artificial membrane permeability assay. The class given is in vitro ADME.
Data set [5] has as its target T1, human fumarate hydratase. Kind of data set: fluorescence-based FH assay coupled to MDH/diaphorase/resazurin. The class given is biochemical. The settings on record: for Emax: read-out: Efficacy; for activity in FH assay (in words): human FH assay with fumarate.
Data set [6] deals with T2, L-malate dehydrogenase from pig heart (Sus scrofa, UniProt P00346).
T2 sequence (P00346 25-338): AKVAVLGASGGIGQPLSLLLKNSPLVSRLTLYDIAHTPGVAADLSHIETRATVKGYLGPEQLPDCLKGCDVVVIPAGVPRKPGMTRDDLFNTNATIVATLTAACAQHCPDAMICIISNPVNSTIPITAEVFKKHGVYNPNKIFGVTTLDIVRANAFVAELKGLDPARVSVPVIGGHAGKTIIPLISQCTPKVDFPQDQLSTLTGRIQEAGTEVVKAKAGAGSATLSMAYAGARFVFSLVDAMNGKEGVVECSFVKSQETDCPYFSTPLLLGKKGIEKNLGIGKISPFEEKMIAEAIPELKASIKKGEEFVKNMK
Kind of data set: malate dehydrogenase. The settings on record: read-out: Km value for MDH enzyme; 10 IU/ml MDH, 5 min, room temperature. The class given is biochemical.

The next data set has as its target T3, malate dehydrogenase (Sus scrofa, UniProt P00346).
T3 sequence (P00346 25-338): T2 sequence (P00346 25-338)
Description: MDH assay without malate. The class given is biochemical, pig. The settings on record: no malate added.

Data set [7] concerns the target T1, human fumarate hydratase. Kind of data set: FH assay without fumarate. The data set is classed as biochemical. The settings on record: no fumarate added.

In general, solubility refers to the dissolved amount per volume that the medium holds. Read a low solubility as little dissolved substance. As a reminder, the half-life is the time in which the quantity being followed falls by half. Read a high half-life as slow decline. A word on the Kd: it is the free concentration of one partner at which half of the binding sites on the other are occupied at equilibrium, for simple one-to-one binding. As a reminder, the AC50 is the midpoint of the concentration-response curve, whichever way the signal moves. Lower therefore signals greater potency. Usually Km stands for the concentration of substrate that gives half-maximal velocity.

Turning to `O=C1C(Cl)=C(Cl)C(=O)C(Cl)=C1Cl` [Chloranil], the “redox activity in amplex red assay (in words)” value in the data set “Amplex red REDOX assay” is recorded as “strong REDOX activity”.
As for `Cn1c(=O)c2c(-c3ccc(Cl)cc3)n(CCc3ccccc3)cc2n(C)c1=O` [NCGC00102736, 5-(4-chlorophenyl)-1,3-dimethyl-6-phenethyl-1,6-dihydro-2H-pyrrolo[3,4-d]pyrimidine-2,4(3H)-dione], the concentration in solution in data set [1] (solubility) came to 2.15 µg/mL (≈ 5.46 µM). In data set [2], this compound yielded a half-life of 1.11 min. Also, the Kd on human fumarate hydratase [3] worked out at 18.3 µM. Further, in data set [4], the “PAMPA permeability pH 5” value is reported as 762.26 1×10–6 cm/s, the “PAMPA Permeability pH 7.4” value is 1,224.00 1×10–6 cm/s and the “PAMPA permeability at pH 7.4 (in words)” value is reported as “high permeability”. Besides, on human fumarate hydratase [5], the AC50 is 8.89 µM and the Emax came out at 79.4%.
`CCCCn1cc2c(c1-c1ccc(Cl)cc1)c(=O)n(C)c(=O)n2C` [NCGC00115662, 6-butyl-5-(4-chlorophenyl)-1,3-dimethyl-1,6-dihydro-2H-pyrrolo[3,4-d]pyrimidine-2,4(3H)-dione]: at human fumarate hydratase [5], the AC50 worked out at 25.1 µM and the Emax was 60.5%.
The corresponding values for `Cn1c(=O)c2c(-c3ccc(Cl)cc3)n(Cc3ccc(Cl)cc3)cc2n(C)c1=O` [NCGC00115664, 6-(4-chlorobenzyl)-5-(4-chlorophenyl)-1,3-dimethyl-1,6-dihydro-2H-pyrrolo[3,4-d]pyrimidine-2,4(3H)-dione] are 17.7 µM and 52%.
Turning to `CCCCCn1cc2c(c1-c1ccc(Cl)cc1)c(=O)n(C)c(=O)n2C` [NCGC00115666, 5-(4-chlorophenyl)-1,3-dimethyl-6-pentyl-1,6-dihydro-2H-pyrrolo[3,4-d]pyrimidine-2,4(3H)-dione], at human fumarate hydratase [5], the AC50 stood at 5.61 µM and the Emax is 35%.
Taken in the same sequence, the figures for `Cn1c(=O)c2c(-c3ccccc3Cl)n(Cc3ccc(Cl)cc3)cc2n(C)c1=O` [NCGC00115668, 6-(4-chlorobenzyl)-5-(2-chlorophenyl)-1,3-dimethyl-1,6-dihydro-2H-pyrrolo[3,4-d]pyrimidine-2,4(3H)-dione] were 15.8 µM and 45.5%.
Take `CCCCCn1cc2c(c1-c1ccc(Br)cc1)c(=O)n(C)c(=O)n2C` [NCGC00117671, 5-(4-bromophenyl)-1,3-dimethyl-6-pentyl-1,6-dihydro-2H-pyrrolo[3,4-d]pyrimidine-2,4(3H)-dione]: the solubility in [1] is less than 1 µg/mL. The same compound yielded a half-life in [2] of 6.39 min. Besides, in [4], the “PAMPA permeability pH 5” value is 945.87 1×10–6 cm/s and the “PAMPA Permeability pH 7.4” value was “Not conclusive”. On human fumarate hydratase [5], the half-maximal activity concentration (AC50) is 7.93 µM and the Emax worked out at 60.1%.
With `CCCCn1cc2c(c1-c1ccc(Br)cc1)c(=O)n(C)c(=O)n2C` [NCGC00117675, 5-(4-bromophenyl)-6-butyl-1,3-dimethyl-1,6-dihydro-2H-pyrrolo[3,4-d]pyrimidine-2,4(3H)-dione], the solubility in [1] is less than 1 µg/mL. In [2], this compound came in with a half-life of 7.68 min. This compound also showed a Kd at human fumarate hydratase [3] of 23.3 µM. Further, in data set [4], the “PAMPA permeability pH 5” value is reported as 1,194 1×10–6 cm/s, the “PAMPA Permeability pH 7.4” value is on record as 1,507 1×10–6 cm/s and the “PAMPA permeability at pH 7.4 (in words)” value is listed as “high permeability”. In addition, on human fumarate hydratase [5], the AC50 turned out to be 9.98 µM and the Emax came to 79%.
For `Cn1c(=O)c2c(-c3ccc(Br)cc3)n(CCc3ccccc3)cc2n(C)c1=O` [NCGC00117693, 5-(4-bromophenyl)-1,3-dimethyl-6-phenethyl-1,6-dihydro-2H-pyrrolo[3,4-d]pyrimidine-2,4(3H)-dione], in data set [1], the solubility came out at 14.7 µg/mL (≈ 33.5 µM). In [2], this compound displayed a half-life of 1.23 min. In addition, in data set [4], the “PAMPA permeability pH 5” value is recorded as 590 1×10–6 cm/s and the “PAMPA Permeability pH 7.4” value was “Not conclusive”. Also, on human fumarate hydratase [5], half-maximal activity (AC50) was put at 7.06 µM and the Emax stood at 63.7%.
In the case of `COc1ccc(CCn2cc3c(c2-c2ccc(Br)cc2)c(=O)n(C)c(=O)n3C)cc1OC` [NCGC00117695, 5-(4-bromophenyl)-6-(3,4-dimethoxyphenethyl)-1,3-dimethyl-1,6-dihydro-2H-pyrrolo[3,4-d]pyrimidine-2,4(3H)-dione], at human fumarate hydratase [5], half-maximal activity (AC50) was put at 31.5 µM and the Emax is 79.5%.
As to `CCCCCn1cc2c(c1-c1ccccc1Br)c(=O)n(C)c(=O)n2C` [NCGC00117699, 5-(2-bromophenyl)-1,3-dimethyl-6-pentyl-1,6-dihydro-2H-pyrrolo[3,4-d]pyrimidine-2,4(3H)-dione], on human fumarate hydratase [5], the concentration at half-maximal activity (AC50) is 31.5 µM and the Emax stood at 49.7%.
Take `Cn1c(=O)c2c(-c3ccccc3Br)n(Cc3ccccc3)cc2n(C)c1=O` [NCGC00117701, 6-benzyl-5-(2-bromophenyl)-1,3-dimethyl-1,6-dihydro-2H-pyrrolo[3,4-d]pyrimidine-2,4(3H)-dione]: at human fumarate hydratase [5], the activity was half-maximal at 28.1 µM (AC50) and the Emax worked out at 78.1%.
The corresponding values for `Cn1c(=O)c2c(-c3ccccc3Br)n(CCc3ccccc3)cc2n(C)c1=O` [NCGC00117727, 5-(2-bromophenyl)-1,3-dimethyl-6-phenethyl-1,6-dihydro-2H-pyrrolo[3,4-d]pyrimidine-2,4(3H)-dione] are 25.1 µM and 70%.
As to `Cn1c(=O)c2c(-c3ccccc3)n(CCCO)cc2n(C)c1=O` [NCGC00141286], the “activity in FH assay (in words)” value at human fumarate hydratase [5] is “inactive”.
The same measure, in the same setting: as for `O=C([O-])C(O)C(O)C(=O)[O-].[K+].[Na+]` (centres unmarked) [Potassium sodium tartrate, reference compound], the entry is “increased activity”.
In the case of `Cn1nc(-c2ccc(C(F)(F)F)cc2)nc2c(=O)n(C)c(=O)nc1-2` [Walrycin B], the “redox activity in amplex red assay (in words)” value is “weak” in “Amplex red REDOX assay” and “weak REDOX activity” in “Amplex red REDOX assay” (listed as walrycin B).
Turning to `O=C(O)/C=C/C(=O)O` [fumarate, reference compound], the Km at human fumarate hydratase [5] (read-out: Km value for FH enzyme, 10 nM FH, 15 min, room temperature) was 41 ± 1.1 µM.
Regarding `O=C(O)CC(O)C(=O)O` (centres unmarked) [malate], in data set [6], the Km is 225 ± 30 µM.
Consider `O=C(O)C(O)C(O)C(=O)O` (centres unmarked) [tartrate], for which the “signal in MDH assay in the absence of malate (in words)” value at malate dehydrogenase was “can drive both enzymes”. Further, the “signal in FH assay in the absence of fumarate (in words)” value on human fumarate hydratase [7] is “can drive both enzymes”.
